Data set [1] is described as follows: Toxicity in CF1 mouse assessed as induction of abdominal constriction measured at time of treatment by writhing test. Conditions: in vivo.
Data set [2] can be described thus: Toxicity in mouse HT22 cells assessed as inhibition of cell viability at 10 uM incubated for 48 hrs by Cell-titer-Blue dye based fluorescence spectrophotometry relative to control. Details: species or system HT-22. Conditions: read-out: Activity. A digest of the protocol: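 HT-22 cells in DMEM high glucose with 10% FBS, 2000 per well. Serially diluted compound added after 12 h, incubated 48 h. […] Background subtracted, normalized to control wells.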

Data set [3] deals with Mus musculus. As to the kind of experiment: Anti-seizure activity in CF1 mouse assessed as attenuation of psychomotor seizures at stimulus intensities of 32 mA at 400 mg/kg, ip measured at 0.25 to 4 hrs by 6 Hz limbic seizure test relative to control. Format: functional. A digest of the protocol: (§1)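 Male CF-1 mice, n=8 per dose. 6 Hz, 3 s corneal stimulation at 32 or 44 mA. Compound given ip in miglyol840/DMSO (95%/5%). Time of peak effect found by testing at 0.25–4 h; dose-response run at that time. Protected if no stun, jaw/forelimb clonus, vibrissae twitching or Straub tail for ≥1 s. ED50 by Probit analysis.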

In data set [4] the test system is Mus musculus. Nature of the data set: Anti-seizure activity in CF1 mouse assessed as attenuation of psychomotor seizures at stimulus intensities of 44 mA at 400 mg/kg, ip measured at 0.25 to 4 hrs by 6 Hz limbic seizure test relative to control. Format: functional. A digest of the protocol: as §1
Data set [5] is described as follows: Toxicity in CF1 mouse assessed as induction of discolored urine. To be noted: in vivo.
In data set [6] the test system is Mus musculus. Nature of the data set: Anti-seizure activity in ip dosed CF1 mouse assessed as reduction in hindlimb tonic extension during seizure measured at 1 hr by MES test. Format: functional. A digest of the protocol:
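Male CF-1 mice, n=8 per dose, dosed ip as 0.5% HPMC suspension, tested 1 h later. Corneal 60 Hz, 50 mA, 2 s shock after 0.5% tetracaine applied to eyes. Protection = absence of hindlimb tonic extension. ED50 from four dose levels.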

The species entered for data set [7] is Danio rerio. As to the kind of experiment: Increase in ATP concentration in zebrafish at 1 uM incubated for 24 hrs by fluorometric ATP assay relative to control. The class given is functional. A digest of the protocol: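 7 dpf zebrafish larvae, one per well, kept at 28.5°C for 24 h with compound in E3 buffer (DMSO stock). DMSO vehicle in control wells. Twelve fish per condition pooled, flash-frozen, homogenized in ATP buffer and centrifuged. ATP in the supernatant read by fluorescence at ex 535/em 587 nm, normalized to total protein (BCA), and expressed as nmole/mg relative to DMSO control. n = 7–13.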

Data set [8] can be described thus: Drug level in CD1 mouse plasma at 400 mg/kg, ip after 0.5 hrs by LC-MS/MS analysis. The class given is ADME, organism-based. A digest of the protocol:
(§2)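 Male mice fasted overnight and given ip dose in 95% Miglyol 840/5% DMSO. Plasma precipitated 3:1 with acetonitrile plus internal standard. Brain homogenized 3:1 in PBS, then acetonitrile extraction. LC-MS/MS in MRM mode, standard curve 1 ng/mL–10 μg/mL. Ratio = mean tissue (ng/g) over mean plasma (ng/mL) concentration.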

Data set [9] is described as follows: Drug level in CD1 mouse plasma at 400 mg/kg, ip after 1 hr by LC-MS/MS analysis. The class given is ADME, organism-based. An outline of the steps:
as §2

Data set [10] is described as follows: Drug level in CD1 mouse brain at 400 mg/kg, ip after 2 hrs by LC-MS/MS analysis. Format: ADME, organism-based. Conditions: read-out: Drug uptake. A digest of the protocol: as §2
The nature of data set [11]: Drug level in CD1 mouse brain at 400 mg/kg, ip after 4 hrs by LC-MS/MS analysis. Conditions: read-out: Drug uptake. The class given is ADME, organism-based. An outline of the steps: as §2
A short description of data set [12]: Drug level in CD1 mouse brain at 400 mg/kg, ip after 8 hrs by LC-MS/MS analysis. Format: ADME, organism-based. Conditions: read-out: Drug uptake. A digest of the protocol:
as §2

Data set [13] can be described thus: Cmax in CD1 mouse at 20 mg/kg, ip measured after 0.083 to 24 hrs by LC-MS/MS analysis. The class given is ADME, organism-based. Also noted: dose 20 mg/kg, route intraperitoneal. To be noted: in vivo. An outline of the steps: (§3)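 Male CD-1 mice, 3 per route. Oral and ip at 20 mg/kg by gavage needle; iv at 5 mg/kg by tail vein. Vehicles were 20% DMA:40% PEG300:40% H2O for oral/iv and 5% DMSO:95% Neobee for ip. Blood sampled 0.083–24 h, plasma protein-precipitated with acetonitrile plus internal standard, LC-MS/MS (MRM). Non-compartmental analysis, linear trapezoidal AUC.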

Data set [14] can be described thus: AUClast in CD1 mouse at 20 mg/kg, ip measured after 0.083 to 24 hrs by LC-MS/MS analysis. Also noted: time lower 0.083 hr, dose 20 mg/kg, time upper 24 hr, route intraperitoneal. To be noted: in vivo. Format: ADME, organism-based. A digest of the protocol: as §3
Data set [15] is described as follows: Oral bio availability in CD1 mouse at 20 mg/kg measured after 0.083 to 24 hrs by LC-MS/MS analysis. Format: ADME, organism-based. To be noted: in vivo. A digest of the protocol:
as §3

Data set [16] deals with T1, Cytochrome P450 1A2 (Homo sapiens, UniProt P05177).
T1 sequence (P05177 whole entry): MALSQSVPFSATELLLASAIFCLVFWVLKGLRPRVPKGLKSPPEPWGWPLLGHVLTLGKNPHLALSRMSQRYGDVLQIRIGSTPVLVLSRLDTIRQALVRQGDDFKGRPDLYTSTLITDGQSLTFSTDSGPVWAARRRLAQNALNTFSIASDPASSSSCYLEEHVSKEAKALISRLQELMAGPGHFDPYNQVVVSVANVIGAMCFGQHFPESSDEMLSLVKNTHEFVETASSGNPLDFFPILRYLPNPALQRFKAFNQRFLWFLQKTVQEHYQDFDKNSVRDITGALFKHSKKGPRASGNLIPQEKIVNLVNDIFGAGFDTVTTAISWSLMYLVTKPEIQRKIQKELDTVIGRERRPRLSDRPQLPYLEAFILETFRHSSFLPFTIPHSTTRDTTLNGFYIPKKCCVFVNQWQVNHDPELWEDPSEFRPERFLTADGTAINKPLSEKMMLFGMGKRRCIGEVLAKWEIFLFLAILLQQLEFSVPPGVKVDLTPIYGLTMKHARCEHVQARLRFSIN
As to the kind of experiment: Inhibition of CYP1A2 in human liver microsomes using isoform-specific probe substrates incubated for 15 to 30 mins by LC-MS/MS analysis. Format: ADME. An outline of the steps:
(§4)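 Pooled mixed-gender human liver microsomes 0.2 mg/mL in 100 mM potassium phosphate with 2 mM NADPH. Isoform-specific probe substrates near Km. Organic solvent ≤1% final. Incubated 37°C for 15–30 min, quenched with acetonitrile plus internal standard. Probe metabolites measured by LC-MS/MS; percent inhibition versus vehicle, IC50 by variable-slope sigmoid fit.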

For data set [17], the target named is Cytochrome P450 2C9 (Homo sapiens, UniProt P11712). Nature of the data set: Inhibition of CYP2C9 in human liver microsomes using isoform-specific probe substrates incubated for 15 to 30 mins by LC-MS/MS analysis. The class given is ADME. An outline of the steps:
as §4

Cytochrome P450 2C9, sequence (P11712 whole entry, canonical isoform): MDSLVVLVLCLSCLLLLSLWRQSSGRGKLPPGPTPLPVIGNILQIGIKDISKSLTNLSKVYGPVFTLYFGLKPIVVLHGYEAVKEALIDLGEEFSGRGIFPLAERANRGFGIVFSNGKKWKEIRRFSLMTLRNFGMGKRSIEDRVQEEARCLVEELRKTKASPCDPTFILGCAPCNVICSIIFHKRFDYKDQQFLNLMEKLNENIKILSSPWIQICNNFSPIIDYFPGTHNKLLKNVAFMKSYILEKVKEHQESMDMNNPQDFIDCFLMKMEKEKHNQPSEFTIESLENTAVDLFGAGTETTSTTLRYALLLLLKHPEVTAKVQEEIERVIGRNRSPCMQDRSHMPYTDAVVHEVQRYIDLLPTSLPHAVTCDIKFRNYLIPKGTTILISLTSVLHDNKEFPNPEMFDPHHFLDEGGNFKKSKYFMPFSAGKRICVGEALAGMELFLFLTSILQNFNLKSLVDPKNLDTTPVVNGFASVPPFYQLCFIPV

For orientation: ED50 means the dose that gives a 50% effect, or the effect in half of the subjects. In general, Cmax refers to the maximum level reached in the sampled fluid or tissue. The AUC(0-t) is exposure summed from dosing to a finite time, without extrapolation to infinity. Broadly, the IC50 is the concentration needed to halve the response being measured. A low value points to inhibition by little substance. In the case of `CC(C)CCNC1=CC(=O)c2ccccc2C1=O`, the Activity result in [1] is recorded as “Toxic”; in data set [3], 100%; in data set [4], 100%; in [5] it was “Toxic”; in data set [7], 19%. Besides, in [2], the inhibition at 48 h, 10 µM came out at 11.9%. Moreover, the ED50 in data set [6] worked out at 108 mg/kg. This molecule returned a concentration at 0.5 h in data set [8] of 1260 ng/mL. Moreover, the concentration at 1 h in [9] came out at 1690 ng/mL. Also, in [10], the concentration at 2 h came to 4930 ng/g. In addition, in data set [11], the concentration at 4 h worked out at 3760 ng/g. The concentration at 8 h in data set [12] amounted to 2630 ng/g. In addition, in data set [13], the Cmax amounted to 320 ng/mL. Further, the AUC(0-t) in data set [14] is 1720 ng·h/mL. Besides, in [15], the F amounted to 35.9%. Besides, the IC50 in [16] is 5.57 µM; in [17], 29.3 µM.

Values taken from ChEMBL document CHEMBL4602726, “Discovery of the First Vitamin K Analogue as a Potential Treatment of Pharmacoresistant Seizures” (J Med Chem, 2020).
